Test system: SCC-12F cells, EGF-induced EGFR degradation, Western blot
Experiment: EGFR lysosomal turnover delay in cells – SCC-12F cells, Western blot, mechanism study for Ras-related GTPase inhibitor project (AID 602146)
Conditions: at 100 µM, stronger effect = higher value; for EGFR remaining fraction at 60 min: measured here: 60 min time point
How it was run: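 Buffer or medium: serum-free DMEM; technique: EGFR Western blot; controls: DMSO-treated cells as degradation reference; times: 2 h compound pretreatment, then EGF exposure up to 2 h; probe or stimulus: EGF, 20 nM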

COc1cccc(C(=O)NC(=S)Nc2sc3c(c2C(=O)O)CC(C)(C)OC3)c1
EGFR remaining fraction at 120 min: 1.24
EGFR remaining fraction at 60 min: 0.651

CC1(C)Cc2c(sc(NC(=S)NC(=O)c3ccc(F)cc3)c2C(=O)O)CO1
EGFR remaining fraction at 120 min: 0.241
EGFR remaining fraction at 60 min: 0.561

CC1(C)Cc2c(sc(NC(=S)NC(=O)c3ccc(Br)cc3)c2C(=O)O)CO1
EGFR remaining fraction at 120 min: 0.643
EGFR remaining fraction at 60 min: 0.696

Reference: PubChem BioAssay AID602146 (NMMLSC, 2011)
